# TAAR1 antag: human TAAR1 antagonists, primary screen, Fluo-8 calcium fluorescence, CHO RD-HGA16 cells | Trace amine-associated receptor 1 (Homo sapiens), Q96RJ0 | antagonist | inhibition, % at 3 µM | 1.5% of 360,000 active | AID 624466, 2012;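 active means inhibition above a per-plate cutoff, the mean inhibition of test compounds on that plate plus 3 SD, cut at about 49% in these data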;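 further: 0% = DMSO plus EC80 beta-PEA response and 100% = DMSO alone without agonist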
# Target sequence (Q96RJ0 whole entry, looked up): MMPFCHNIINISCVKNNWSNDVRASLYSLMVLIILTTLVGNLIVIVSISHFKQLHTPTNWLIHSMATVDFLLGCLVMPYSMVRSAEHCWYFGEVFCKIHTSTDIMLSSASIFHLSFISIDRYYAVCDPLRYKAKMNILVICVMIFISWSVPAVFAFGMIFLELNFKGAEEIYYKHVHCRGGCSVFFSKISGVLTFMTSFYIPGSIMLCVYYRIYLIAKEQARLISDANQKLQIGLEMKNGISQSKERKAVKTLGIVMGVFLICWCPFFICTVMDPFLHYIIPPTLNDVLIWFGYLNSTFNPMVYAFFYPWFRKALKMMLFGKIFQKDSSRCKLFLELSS
#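 test system = CHO RD-HGA16 cells bearing hTAAR1 | replication = singlicate | controls = DMSO-only wells and EC80 β-PEA-stimulated wells | reagent = EC80 β-phenethylamine stimulus | read-out basis = percent inhibition of PEA-evoked calcium signal, max/basal emission ratio | schedule = seeding 17-24 h prior, 75-min 37 °C, 30-min RT dye loading | signal = kinetic Fluo-8 calcium fluorescence measurement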
# TAAR1 ag: human TAAR1 agonists, primary screen, Fluo-8 calcium fluorescence, CHO RD-HGA16 cells. vehicle wells 0%, saturating PEA agonist 100%. AID 624467, 2012. 0.99% of 360,000 active. activation, % at 3 µM;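 active means activation above the mean activation of all test compounds in the run plus 3 SD, cut at about 38% in these data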
#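 Assay system – CHO-derived RD-HGA16 cells with stable Gα16 and human TAAR1 · Compound dosing – one-point dosing at 3 µM (nominal) · Incubation – 17-24 h seeding, 75 min 37 °C dye, 30 min RT · Measured by – kinetic Fluo-8 calcium fluorescence · Control set – DMSO vehicle as 0%, PEA at EC100 as 100% · Repeats – single well for each compound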
# OX1R antag-1: antagonists of human orexin 1 receptor (OX1R). Orexin/Hypocretin receptor type 1 (Homo sapiens), O43613. inhibition, % at 6.6 µM. OX1R-expressing cells, FRET antagonist read-out. 1.8% of 330,000 active; in the data active means inhibition mostly above about 38%, no sharp cut-off; inactive means mostly below about 40%;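 further: 0% = agonist challenge alone and 100% = reference antagonist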
# OX1R antag-2: OX1R (HCRTR1) antagonists, primary screen, fluorescence, CHO/OX1R cells, Fluo-8 calcium, orexin A; Orexin/Hypocretin receptor type 1 (Homo sapiens), O43613; Fluo-8 calcium fluorescence; inhibition, % at 5 µM; 0.43% of 330,000 active; AID 434989, 2010;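 active means inhibition above its plate's threshold, mean inhibition of all tested compounds on the plate plus 3 SD, cut at about 37% in these data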;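 further: 0% = orexin A challenge wells and 100% = SB-334867-A antagonist wells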
# CHO parental Ca: ATP-evoked calcium signal inhibitors, parental CHO, primary screen, counter-screen for OX1R antagonist project, cell-based, fluorescence, Fluo-8 calcium dye | parental CHO-K1, ATP-induced calcium, Fluo-8 fluorescence | inhibition, % at 5.6 µM | 0.63% of 330,000 active | AID 463079, 2010;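 active means inhibition above that plate's mean sample inhibition plus 3 SD, cut at about 26% in these data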;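 further: 0% = ATP-challenged DMSO wells and 100% = DMSO wells without ATP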
#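 Measured by: calcium-sensitive Fluo-8 fluorescence / Test system: CHO parental line / Controls: ATP-challenged DMSO wells low, unchallenged DMSO wells high / Measure: % inhibition / Compound: single nominal dose of 5.6 µM per compound / Replicates: single well per compound, no replicates / Reagent: ATP as calcium-mobilizing challenge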
# GPR7 antagonist: GPR7 receptor antagonists, primary screen, cell-based, fluorescence, single concentration; 1.1% of 290,000 active; Neuropeptides B/W receptor type 1 (Homo sapiens), P48145; GPR7-expressing cells, fluorescence antagonist assay; inhibition, % at 4.4 µM; in the data active means inhibition above about 16%, passing the limit was not always enough;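 further: cells stimulated with the agonist NPW; 0% = agonist with vehicle and 100% = vehicle without agonist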
# Target sequence (P48145 whole entry, looked up): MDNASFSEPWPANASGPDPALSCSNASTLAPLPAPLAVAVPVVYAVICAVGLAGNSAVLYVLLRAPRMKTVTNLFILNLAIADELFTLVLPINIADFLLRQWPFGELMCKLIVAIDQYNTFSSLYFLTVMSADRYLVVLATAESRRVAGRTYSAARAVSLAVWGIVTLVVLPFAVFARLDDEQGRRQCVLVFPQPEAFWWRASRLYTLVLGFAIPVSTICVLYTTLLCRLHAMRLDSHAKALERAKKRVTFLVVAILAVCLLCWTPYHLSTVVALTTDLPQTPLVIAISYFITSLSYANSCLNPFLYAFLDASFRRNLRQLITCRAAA
# TAAR1 nonsel count: nonselective antagonists in TAAR1 counter-screen cells, counter-screen for hTAAR1 antagonist project, cell-based, fluorescence, calcium. 77% of 2,400 active. inhibition, % at 3 µM. counterscreen cell line, antagonist mode. shares compounds with TAAR1 antag; in the data active means inhibition above about 22%;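 further: CHO-Ga16 host cells stimulated with ATP at an EC80 level; 0% = agonist EC80 plus vehicle and 100% = vehicle without agonist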
# TAAR1 antag conf: human TAAR1 antagonists, retest of hits, confirmation, cell-based, fluorescence; shares compounds with TAAR1 antag; TAAR1-expressing cells, fluorescence antagonist read-out; inhibition, % at 3 µM; 40% of 2,400 active; AID 651785, 2012; in the data active means inhibition above about 49%;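 further: CHO-Ga16 host cells challenged with agonist PEA near its EC80; 0% = agonist at EC80 plus vehicle and 100% = vehicle with no agonist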
# Ga16 ag counter: calcium activation in Ga16-expressing cells, counter-screen for TAAR1 antagonist project, cell-based, fluorescence; shares compounds with TAAR1 antag; agonist counterscreen; activation, % at 3 µM; 18% of 2,400 active; AID 651953, 2012; in the data active means activation above about 12%;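 further: 0% = vehicle wells and 100% = saturating stimulus response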
# TAAR1 ag count: TAAR1 activation by candidate antagonists – cell-based, fluorescence, counter-screen for TAAR1 antagonist project; hTAAR1 cell line, agonist mode; activation, % at 3 µM; shares compounds with TAAR1 antag; AID 651955, 2012; 2% of 2,400 active; in the data active means activation above about 37%;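 further: CHO cells stably expressing TAAR1 with calcium dye readout; 0% = DMSO vehicle and 100% = full agonist response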
# * hit, by the source's call; · = no result shown. Only some compounds are listed: those with a hit (about 4.5% of all), similar ones and a draw of the others.
SMILES,TAAR1 antag,TAAR1 ag,OX1R antag-1,OX1R antag-2,CHO parental Ca,GPR7 antagonist,TAAR1 nonsel count,TAAR1 antag conf,Ga16 ag counter,TAAR1 ag count
COc1ccc(CNCc2cc(Cl)ccc2O)cc1,13,34,33,-5,-10,·,·,·,·,·
CN(C)CCCN=c1cc(-c2ccccc2)oc2ccc(Cl)cc12,12,4,·,·,·,16,·,·,·,·
COc1ccccc1C(=O)NNC(=S)NC(=O)c1cc(OC)c(OC)c(OC)c1,18,30,22,12,1,-8,·,·,·,·
COc1ccc(N2CCN(C(=O)c3cc4c(s3)-c3ccccc3S(=O)(=O)C4)CC2)cc1,52*,13,8,-20,-19,-10,30*,42,7,9
COc1cc(/C=C2/C(=O)NN(c3cccc(Cl)c3)C2=O)cc(OC)c1O,8,18,12,-6,-14,-4,·,·,·,·
CCOC(=O)CCP(=O)(O)C(C)(O)c1ccccc1 (stereo not drawn),107*,6,12,-6,-2,-3,-1,-2,7,7
COCCN(C(=O)COC(=O)c1cnc(C)cn1)c1c(N)n(Cc2ccccc2)c(=O)[nH]c1=O,-9,1,18,3,-3,·,·,·,·,·
COc1ccc(OC)c(CNn2c(-c3ccccc3F)nc3ccccc3c2=O)c1,29,9,32,-33,-19,0,·,·,·,·
COc1ccc2c(c1)C(=NNc1ccc(C(=O)O)cc1)c1cc(OC)ccc1-2,-12,0,1,-12,-4,-35,·,·,·,·
COc1ccc(-c2cc(C(=O)Nc3ccc(O)cc3)c3ccccc3n2)cc1OC,62*,17,17,-12,-3,-1,33*,48,11,9
COc1cccc(CNn2c(-c3cccc(C)c3)nc3ccccc3c2=O)c1O,54*,4,15,-20,-20,-15,13,39,7,5
COC(=O)CSc1nc2ccc(NC(=O)c3ccccc3C(=O)N3CCOCC3)cc2s1,55*,22,25,-19,-25,-6,24*,50*,9,8
Cc1ccc(-n2c(N)cc(=O)nc2SCC(=O)NC2CCCCC2)cc1C,-22,1,1,-14,-4,-1,·,·,·,·
CC(=O)Nc1ccc(C(=O)N/N=C/c2ccccc2OCc2ccccc2)cc1,52*,13,17,-22,-22,-6,32*,42,6,5
COc1ccccc1N1CCN(Cc2ccc(-c3ccccc3[N+](=O)[O-])o2)CC1,88*,12,21,-29,-35,-7,28*,55*,8,4
Cc1ccc(C)c2[nH]c(=O)c(CCNC(=O)c3cc4ccccc4o3)cc12,49*,6,18,-30,-22,-5,24*,25,7,3
CCOC(=O)c1c(CN2CCNCC2)nc2ccc(Cl)cc2c1-c1ccccc1,-3,9,·,·,·,·,·,·,·,·
CCc1ccccc1S(=O)(=O)Cc1ccc(C(=O)N2CCN(c3ccccc3OC)CC2)o1,72*,17,13,-13,-15,5,29*,50*,18*,38*
O=C(Nc1ccc2nc(SCc3ccc(Cl)cc3)sc2c1)c1ccccc1C(=O)N1CCOCC1,76*,20,25,9,-15,2,34*,54*,11,12
COc1ccc(C(=O)N/N=C/c2sc3ccccc3c2O)cc1,·,·,17,15,4,-1,·,·,·,·
O=C(NCCN1CCC(n2c(=O)[nH]c3cc(Cl)ccc32)CC1)c1ccc(F)cc1,11,5,·,·,·,·,·,·,·,·
COc1ccc(CN(C)C[C@H]2OCCCC[C@@H](C)Oc3ccc(NS(C)(=O)=O)cc3C(=O)N([C@H](C)CO)C[C@@H]2C)cc1,-14,0,·,·,·,·,·,·,·,·
Cc1c(NC(=S)NC(=O)Cc2ccccc2)cccc1C(=O)O,12,9,5,-6,2,-11,·,·,·,·
CC(C)C[C@H]1CN(CCCC[C@H]2CNC(=O)C(=O)N2CC2CCCCC2)C(=O)C(=O)N1CCc1ccccc1,-23,1,·,·,·,·,·,·,·,·
CCOc1ccc(S(=O)(=O)N2CCOCC2)cc1NC(=O)CN1C(=O)NC(C)(c2ccccc2)C1=O (stereo not drawn),9,1,2,-18,-18,·,·,·,·,·
SMILES,TAAR1 antag,TAAR1 ag,OX1R antag-1,OX1R antag-2,CHO parental Ca,GPR7 antagonist,TAAR1 nonsel count,TAAR1 antag conf,Ga16 ag counter,TAAR1 ag count
c1ccc(-c2nc3ccccc3[nH]2)nc1,-11,1,11,-6,-7,-3,·,·,·,·
O=C(CN1C(=O)c2cccnc2Oc2ccc(Cl)cc21)NCCCc1ccccc1,84*,8,28,-21,-17,-19,32*,56*,9,9
O=C(COc1nc2ccccc2nc1N1CCOCC1)Nc1cccc(S(=O)(=O)N2CCCCC2)c1,3,2,22,1,-2,3,·,·,·,·
O=C(Cc1c[nH]c2ccccc12)Nc1ccc(Nc2cccnc2)c(-c2cc(F)cc(F)c2)c1,89*,18,·,·,·,·,36*,57*,14*,15
COc1ccc(Cl)cc1C(=O)OCC(=O)Nc1sccc1C(N)=O,57*,24,18,1,-17,·,26*,50*,11,14
N#CC(C#N)=C1NC2(CCCCC2)Cc2ccccc21,4,19,4,-13,-8,-4,·,·,·,·
Cc1ccc(NS(=O)(=O)c2ccc(C(=O)N3CCC3)cc2)cc1,-18,12,15,-27,-8,·,·,·,·,·
Cc1ccc(N(CCC#N)C(=O)COC(=O)c2ccccn2)cc1,-12,0,12,7,6,0,·,·,·,·
COc1cc(/C=N/NC(=O)C(=O)/C=C2\NC(C)(C)Cc3ccccc32)ccc1O,52*,1,17,-22,-11,-27,23*,33,6,11
